Laboratory results as given in ChEMBL document CHEMBL3352548, “Small-molecule suppression of β-lactam resistance in multidrug-resistant gram-negative pathogens” (J Med Chem, 2014).
In brackets after ≈: the same amount, converted by molar mass. Activity calls are given as the source filed them. The calls are words filed in the database; no cut-off is given here.

Legend:
[1] = test system: Acinetobacter baumannii; experiment: Antibacterial activity against Acinetobacter baumannii ATCC BAA-1605 assessed as complete inhibition of bacterial growth after 16 hrs by microdilution method; assay type: functional; conditions: ATCC BAA-1605, 16 h
Summary of the method: (§1)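 MIC of each compound alone was determined first. Antibiotic MICs (imipenem or meropenem for A. baumannii; ceftazidime or meropenem for P. aeruginosa) were then measured with compound at fixed sub-MIC concentrations. Fold reduction is MIC without compound divided by MIC with compound.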

[2] = test system: Acinetobacter baumannii; experiment: Antibacterial activity against Acinetobacter baumannii ATCC BAA-1605 assessed as fold reduction in meropenem MIC at 30 uM after 16 hrs by microdilution method; assay type: functional; summary of the method: as §1
[3] = test system: Pseudomonas aeruginosa; experiment: Antibacterial activity against Pseudomonas aeruginosa PA53 assessed as complete inhibition of bacterial growth after 16 hrs by microdilution method; assay type: functional; conditions: PA53, 16 h; summary of the method: as §1
[4] = test system: Pseudomonas aeruginosa; experiment: Antibacterial activity against Pseudomonas aeruginosa PA53 assessed as fold reduction in meropenem MIC at 60 uM after 16 hrs by microdilution method; assay type: functional; summary of the method: as §1
[5] = test system: Pseudomonas aeruginosa; experiment: Antibacterial activity against Pseudomonas aeruginosa PA53 assessed as fold reduction in ceftazidime MIC at 60 uM after 16 hrs by microdilution method; assay type: functional; summary of the method: as §1
[6] = test system: Acinetobacter baumannii; experiment: Antibacterial activity against Acinetobacter baumannii ATCC BAA-1605 assessed as fold reduction in imipenem MIC at 30 uM after 16 hrs by microdilution method; assay type: functional; summary of the method: as §1
[7] = test system: Acinetobacter baumannii; experiment: Antibacterial activity against Acinetobacter baumannii ATCC BAA-1605 assessed as fold reduction in meropenem MIC at 60 uM after 16 hrs by microdilution method; assay type: functional; summary of the method: as §1
[8] = test system: Pseudomonas aeruginosa; experiment: Antibacterial activity against Pseudomonas aeruginosa PA53 assessed as fold reduction in meropenem MIC at 30 uM after 16 hrs by microdilution method; assay type: functional; summary of the method: as §1
[9] = test system: Pseudomonas aeruginosa; experiment: Antibacterial activity against Pseudomonas aeruginosa PA53 assessed as fold reduction in ceftazidime MIC at 30 uM after 16 hrs by microdilution method; assay type: functional; summary of the method: as §1
[10] = test system: Acinetobacter baumannii; experiment: Antibacterial activity against Acinetobacter baumannii ATCC BAA-1605 assessed as fold reduction in imipenem MIC at 60 uM after 16 hrs by microdilution method; assay type: functional; summary of the method: as §1
[11] = test system: Pseudomonas aeruginosa; experiment: Antibacterial activity against Pseudomonas aeruginosa PA53 assessed as fold reduction in meropenem MIC at 15 uM after 16 hrs by microdilution method; assay type: functional; summary of the method: as §1
[12] = test system: Pseudomonas aeruginosa; experiment: Antibacterial activity against Pseudomonas aeruginosa PA53 assessed as reduction in CFU at 60 uM after 6 hrs by time kill assay; assay type: functional
Summary of the method: (§2)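 Time-kill: cultures were grown at 37 °C with shaking with compound (15 μM for BAA-1605, 60 μM for PA53), meropenem (1–32 μg/mL for BAA-1605, 1–64 μg/mL for PA53), or both. Samples taken at 2, 4, 6, 8 and 24 h were serially diluted in CAMHB, plated on nutrient agar, incubated overnight at 37 °C, and colonies counted.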

[13] = test system: Acinetobacter baumannii; experiment: Antibacterial activity against Acinetobacter baumannii ATCC BAA-1605 assessed as reduction in CFU at 60 uM after 6 hrs by time kill assay; assay type: functional, organism-based
[14] = test system: Acinetobacter baumannii; experiment: Antibacterial activity against Acinetobacter baumannii ATCC BAA-1605 assessed as reduction in meropenem MIC at 60 uM after 6 hrs by time kill assay; assay type: functional
[15] = test system: Pseudomonas aeruginosa; experiment: Antibacterial activity against Pseudomonas aeruginosa PA53 assessed as reduction in meropenem MIC at 60 uM after 6 hrs by time kill assay; assay type: functional, organism-based
[16] = test system: Acinetobacter baumannii; experiment: Antibacterial activity against Acinetobacter baumannii ATCC BAA-1605 assessed as fold reduction in meropenem MIC at 15 uM after 16 hrs by microdilution method; assay type: functional; summary of the method: as §1
[17] = test system: Acinetobacter baumannii; experiment: Antibacterial activity against Acinetobacter baumannii ATCC BAA-1605 assessed as fold reduction in imipenem MIC at 15 uM after 16 hrs by microdilution method; assay type: functional; summary of the method: as §1
[18] = test system: Acinetobacter baumannii; experiment: Antibacterial activity against Acinetobacter baumannii ATCC BAA-1605 assessed as fold reduction in meropenem MIC at 7.5 uM after 16 hrs by microdilution method; assay type: functional; summary of the method: as §1
[19] = test system: Pseudomonas aeruginosa; experiment: Antibacterial activity against Pseudomonas aeruginosa PA53 assessed as fold reduction in ceftazidime MIC at 15 uM after 16 hrs by microdilution method; assay type: functional; summary of the method: as §1
[20] = test system: Acinetobacter baumannii; experiment: Antibacterial activity against Acinetobacter baumannii ATCC BAA-1605 assessed as fold reduction in imipenem MIC at 7.5 uM after 16 hrs by microdilution method; assay type: functional; summary of the method: as §1
[21] = test system: Acinetobacter baumannii; experiment: Antibacterial activity against Acinetobacter baumannii ATCC BAA-1605 assessed as reduction in CFU at 4 ug/ml after 6 hrs by time kill assay; assay type: functional; summary of the method: as §2
[22] = test system: Acinetobacter baumannii; experiment: Antibacterial activity against Acinetobacter baumannii ATCC BAA-1605 assessed as reduction in CFU at 1 ug/ml after 6 hrs by time kill assay; assay type: functional; summary of the method: as §2
[23] = test system: Pseudomonas aeruginosa; experiment: Antibacterial activity against Pseudomonas aeruginosa PA53 assessed as reduction in CFU at 4 ug/ml after 6 hrs by time kill assay; assay type: functional; summary of the method: as §2
[24] = test system: Pseudomonas aeruginosa; experiment: Antibacterial activity against Pseudomonas aeruginosa PA53 assessed as reduction in CFU at 1 ug/ml after 6 hrs by time kill assay; assay type: functional; summary of the method: as §2

Row | Structure (SMILES) | MIC [1] | MIC [3] [µM] | fold change (FC) [4] | fold change (FC) [5] | fold change (FC) [7] | other results
1 | CCCCCCc1ccc(-c2c[nH]c(N)n2)cc1 | 100 µM | – | – | – | – | –
2 | Cl.Nc1nc(-c2ccc(NC(=O)c3cc(F)c(F)c(F)c3)cc2)c[nH]1 | 100 µM | 200 | 2 | 1 | – | fold change (FC) [2]: 8; fold change (FC) [6]: 8
3 | Cl.Nc1ncc(-c2ccc(NC(=O)c3ccc(I)cc3)cc2)[nH]1 | – | – | 1 | – | 2 | –
4 | Nc1ncc(-c2ccc(NC(=O)c3cc(F)cc(F)c3)cc2)[nH]1 | 200 µM | 100 (≈ 31.4 µg/mL) | – | – | 16 | fold change (FC) [8]: 2; fold change (FC) [9]: 1; fold change (FC) [10]: 8
5 | CCCCCCC(=O)Nc1ccc(-c2cnc(N)[nH]2)cc1 | 200 µM | – | – | – | – | –
6 | Cl.Nc1nc(-c2ccc(NC(=O)c3c(Cl)cc(Cl)cc3Cl)cc2)c[nH]1 | 100 µM | 200 | 4 | 1 | – | fold change (FC) [2]: 4; fold change (FC) [6]: 1
7 | C[C@@H](O)[C@H]1C(=O)N2C(C(=O)O)=C(SCCNC=N)C[C@H]12 [IMIPENEM ANHYDROUS] | 16 mg/L | – | – | – | – | –
8 | Cl.Nc1ncc(-c2ccc(NC(=O)c3cccc(I)c3)cc2)[nH]1 | – | – | 1 | – | 8 | –
9 | Cl.Nc1ncc(-c2ccc(NC(=O)c3ccc(F)c(Cl)c3)cc2)[nH]1 | – | – | – | – | – | fold change (FC) [2]: 4; fold change (FC) [11]: 1
10 | Cl.Nc1nc(-c2ccc(NC(=O)c3cccc(Br)c3)cc2)c[nH]1 | > 200 µM | > 200 | 4 | 16 | 16 | fold change (FC) [10]: 8
11 | Cl.Nc1nc(-c2ccc(NC(=O)c3ccccc3F)cc2)c[nH]1 | > 200 µM | > 200 | 2 | 1 | 2 | fold change (FC) [10]: 1
12 | Cl.Nc1nc(-c2ccc(NC(=O)c3c(F)c(F)c(F)c(F)c3F)cc2)c[nH]1 | > 200 µM | > 200 | 2 | 1 | 2 | fold change (FC) [10]: 1
13 | Cl.Nc1ncc(-c2ccc(NC(=O)c3cccc(Cl)c3Cl)cc2)[nH]1 | – | – | 1 | – | 2 | Activity [12]: inactive; Activity [13]: inactive; fold change (FC) [14]: 2; Activity [15]: inactive
14 | Nc1ncc(-c2ccc(NC(=O)/C=C/c3ccccc3)cc2)[nH]1 | 100 µM | – | – | – | – | –
15 | Cl.Nc1nc(-c2ccc(NC(=O)c3ccc(C(F)(F)F)cc3)cc2)c[nH]1 | 50 µM | 100 | – | – | – | fold change (FC) [16]: 4; fold change (FC) [8]: 8; fold change (FC) [9]: 8; fold change (FC) [17]: 4
16 | Cl.Nc1nc(-c2ccc(NC(=O)c3ccc(Cl)cc3)cc2)c[nH]1 | > 200 µM | > 200 | 2 | 1 | 8 | fold change (FC) [10]: 4
17 | Cl.Nc1ncc(-c2ccc(NC(=O)c3ccc(Cl)c(Cl)c3)cc2)[nH]1 | – | – | – | – | – | fold change (FC) [2]: 64; fold change (FC) [8]: 1
18 | Cl.Nc1nc(-c2ccc(NC(=O)c3ccc(C(F)(F)F)c(F)c3)cc2)c[nH]1 | 25 µM | 50 | – | – | – | fold change (FC) [18]: 4; fold change (FC) [11]: 4; fold change (FC) [19]: 8; fold change (FC) [20]: 2
19 | CCCCCC(=O)Nc1cccc(-c2c[nH]c(N)n2)c1 | 100 µM | – | – | – | – | –
20 | Cl.Nc1nc(-c2ccc(NC(=O)c3ccc(F)cc3)cc2)c[nH]1 | > 200 µM | 200 | 2 | 1 | 4 | fold change (FC) [10]: 2
21 | Cl.Nc1ncc(-c2ccc(NC(=O)c3ccc(Br)cc3F)cc2)[nH]1 | – | – | 1 | – | 2 | –
22 | Cl.Nc1ncc(-c2ccc(NC(=O)c3ccc(Cl)cc3Cl)cc2)[nH]1 | – | – | 1 | – | 4 | –
23 | Cl.Nc1ncc(-c2ccc(NC(=O)c3cc(Br)cc(Br)c3)cc2)[nH]1 | – | – | 1 | – | – | fold change (FC) [2]: 4
24 | Cl.Nc1nc(-c2ccc(NC(=O)c3ccc(Br)cc3)cc2)c[nH]1 | > 200 µM | > 200 | 2 | 1 | 16 | fold change (FC) [10]: 8
25 | Cl.Nc1nc(-c2ccc(NC(=O)c3cccc(F)c3)cc2)c[nH]1 | > 200 µM | 200 | 2 | 1 | 4 | fold change (FC) [10]: 2
26 | CCCCCc1ccc(C(=O)Nc2ccc(-c3cnc(N)[nH]3)cc2)cc1 | 200 µM | – | – | – | – | –
27 | Cl.Nc1ncc(-c2ccc(NC(=O)c3cc(I)c(I)c(I)c3)cc2)[nH]1 | – | – | 1 | – | 2 | –
28 | C[C@@H](O)[C@H]1C(=O)N2C(C(=O)O)=C(S[C@@H]3CN[C@H](C(=O)N(C)C)C3)[C@H](C)[C@H]12 [MEROPENEM] | 32 mg/L | – | – | – | – | fold change (FC) [21]: <0.1; fold change (FC) [22]: <0.1; fold change (FC) [23]: 0.2; fold change (FC) [24]: 0.2
